A short description of data set [1]: Stability in cell culture supernatants. The data set is classed as in vitro ADME. In outline:
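Test compounds are incubated in conditioned medium collected from MV4;11 cultures for 24 h at 37 °C. Intact compound and the free acid product are then quantified by LC/MS, with species identified by retention time. Values are means ± SEM of three biological replicates.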

The conditions of data set [2]: after 24 h; cited from earlier work.
Data set [3] deals with OCI-AML2 cells. As to the kind of experiment: CTG cell viability in WT and CARD8^−/− OCI-AML2 cells. The data set is classed as cell-based, human. The following applies: 24 h. In short, it runs like this:
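Test compound was added by pintool at various concentrations to OCI-AML2 cells (WT or CARD8−/−) plated at 2000 cells/well in 384-well format, in RPMI 1640 with L-glutamine and 10% FBS. Cells were incubated for 24 h at 37 °C in 5% CO2. CellTiter-Glo was then added, plates were shaken for 2 min and held at 25 °C for 10 min, and luminescence was read.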

For data set [4], the target named is T1, recombinant human PEPD (Homo sapiens, UniProt P12955).
T1 sequence (P12955 1-493): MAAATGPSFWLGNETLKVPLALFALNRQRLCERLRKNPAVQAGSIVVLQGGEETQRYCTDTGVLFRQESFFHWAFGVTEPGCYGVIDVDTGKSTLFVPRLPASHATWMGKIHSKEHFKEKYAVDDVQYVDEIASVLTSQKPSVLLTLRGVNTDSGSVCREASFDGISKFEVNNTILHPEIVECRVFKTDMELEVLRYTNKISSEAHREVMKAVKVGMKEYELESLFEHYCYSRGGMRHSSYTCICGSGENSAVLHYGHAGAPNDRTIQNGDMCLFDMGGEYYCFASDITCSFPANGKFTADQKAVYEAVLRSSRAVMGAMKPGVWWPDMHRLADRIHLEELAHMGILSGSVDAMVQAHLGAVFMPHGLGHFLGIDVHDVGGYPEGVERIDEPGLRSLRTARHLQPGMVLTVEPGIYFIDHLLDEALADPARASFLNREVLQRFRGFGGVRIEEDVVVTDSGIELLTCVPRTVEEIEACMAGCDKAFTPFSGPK
The data set is described as follows: Inhibition of recombinant PEPD, alanine release assay. The data set is classed as biochemical.

For data set [5], the target named is recombinant XPNPEP1 (Homo sapiens, UniProt Q9NQW7). The data set is described as follows: Inhibition of recombinant XPNPEP1, H-Lys. The format is biochemical. As to conditions: recombinant XPNPEP1.
Data set [6] has as its system MV4;11 cells. The data set is described as follows: PI uptake in MV4. The format is cell-based, human. The following applies: 6.25 μM; WT, CASP1^−/−, CARD8^−/− cells. In outline: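 MV4;11 cells (WT, CASP1−/− or CARD8−/−) were plated at 2 × 10^4 cells/well in 384-well format in RPMI and treated with test compound (6.25 μM) for 6 h before PI uptake monitoring. PI was added at 10 μM final. Fluorescence (Ex/Em 535/617 nm) was read every 5 min at 37 °C, baseline-corrected to DMSO vehicle and normalised to maximum response.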

For data set [7], the system named is MV4;11, OCI-AML2, and THP-1 cells. The data set is described as follows: LDH release and GSDMD cleavage immunoblot in WT and CARD8^−/− cells. The following applies: 20 μM, 24 h, but not CARD8^−/−. The format is cell-based, human.
Data set [8] deals with DOX-inducible CARD8 E274R mutant THP-1 cells. The data set is described as follows: CARD8 E274R mutant NT degradation assay in CARD8^−/− THP-1 cells. The data set is classed as cell-based, human. The following applies: DOX 100 ng/mL 16 h; VbP 10 μM, CQ31/CQ80 20 μM, VP-OMe 1 mM, MeBs 10 μM; 6 h. In outline: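 Parental CARD8-knockout THP-1 cells carry a stably integrated doxycycline-inducible CARD8 E274R construct. Cells are grown in RPMI 1640 with L-glutamine and 10% FBS at 37 °C in 5% CO2. They are induced with or without DOX (100 ng/mL, 16 h), then exposed to test compounds for 6 h.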

Data set [9] concerns the target CARD8-DPP9 ternary complex in HEK 293T^CASP1+GSDMD cells (Homo sapiens, UniProt Q86TI2). As to the kind of experiment: dTAG-based CARD8-DPP9 ternary complex disruption assay. The data set is classed as cell-based. As to conditions: dTAG-13 500 nM; VbP 10 μM, CQ31 20 μM, CQ80 20 μM, VP-OMe 1 mM; 6 h; LDH release. (In general: Release of lactate dehydrogenase indicates damage to the cell membrane.)

Data set [10] has as its system human resting T cells. The data set is described as follows: GSDMD cleavage in human resting T cells. The following applies: 20 μM, 24 h. The format is cell-based. In outline:
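Primary human T cells (>90% purity by flow cytometry) are thawed in RPMI-1640 with 10% FBS and cultured with 30 U/mL IL-2. Cells receive test compound for 24 h, then are washed twice in PBS and lysed by sonication. Protein is normalized before SDS-PAGE, and blots are probed with an anti-GSDMD rabbit polyclonal and imaged by infrared fluorescence.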

Data set [11] deals with THP-1 cells. As to the kind of experiment: LDH release and GSDMD cleavage in knockout THP-1 cells. The following applies: 20 μM, 24 h; for Pyroptosis in DPP8/9^−/− THP-1 cells: LDH release and GSDMD cleavage. The data set is classed as cell-based, human.
For data set [12], the system named is N/TERT-1 immortalized keratinocytes. The data set is described as follows: CTG cell viability in N/TERT-1 keratinocytes. The format is cell-based, human. The following applies: VbP 10 μM, CQ compounds 20 μM, 24 h. In outline:
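N/TERT-1 keratinocytes are grown in keratinocyte serum-free medium with 1× penicillin/streptomycin, bovine pituitary extract (25 μg/mL) and EGF (0.2 ng/mL) at 37 °C in 5% CO2. Plating density is 2000 cells/well in 384-well plates, with compound added by pin tool. After 24 h, CellTiter-Glo reagent is added, plates are shaken 2 min, held 10 min at 25 °C, and luminescence is read. Values are means ± SEM of three biological replicates.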

In data set [13] the test system is OCI-AML2 cells. As to the kind of experiment: PI uptake in OCI-AML2 cells. The format is cell-based, human. The following applies: 6.25 μM, compared to CQ31. In outline: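 OCI-AML2 cells (2 × 10^4 per well, 384-well, RPMI) are treated with 6.25 μM compound, with PI added at 10 μM final. PI fluorescence (Ex/Em 535/617 nm) is recorded at 37 °C every 5 min over 6 h. Signals are baseline-corrected to DMSO vehicle and normalized to the maximum response. Values are means ± SEM of three biological replicates.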

Data set [14] relates to BMDMs from C57BL/6J mice and RAW264.7 cells. The data set is described as follows: LDH release and GSDMD cleavage in mouse BMDMs and RAW264.7 cells. The data set is classed as cell-based. As to conditions: VbP 10 μM, CQ31/CQ80 20 μM, 24 h. In outline:
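BMDMs: bone marrow is collected from femurs and tibias of 7–12-week-old C57BL/6J mice, strained (70 μm) and RBC-lysed. Cells are cultured 6 days at 37 °C in DMEM with 10% FBS and 15–20% L-cell medium, then replated. RAW264.7 cells are grown in DMEM with 10% FBS and seeded at 5 × 10^5 per well in 12-well plates. Both receive compound for 24 h. LDH is read relative to a Triton X-100 lysis control, and immunoblots use an anti-mouse GSDMD rabbit monoclonal. RAW264.7 data are means ± SEM, n = 3.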

A value given as a limit tells only on which side of the number the result lay.

Chain of CARD8-DPP9 ternary complex in HEK 293T^CASP1+GSDMD cells (Q86TI2 whole entry, one chain of several): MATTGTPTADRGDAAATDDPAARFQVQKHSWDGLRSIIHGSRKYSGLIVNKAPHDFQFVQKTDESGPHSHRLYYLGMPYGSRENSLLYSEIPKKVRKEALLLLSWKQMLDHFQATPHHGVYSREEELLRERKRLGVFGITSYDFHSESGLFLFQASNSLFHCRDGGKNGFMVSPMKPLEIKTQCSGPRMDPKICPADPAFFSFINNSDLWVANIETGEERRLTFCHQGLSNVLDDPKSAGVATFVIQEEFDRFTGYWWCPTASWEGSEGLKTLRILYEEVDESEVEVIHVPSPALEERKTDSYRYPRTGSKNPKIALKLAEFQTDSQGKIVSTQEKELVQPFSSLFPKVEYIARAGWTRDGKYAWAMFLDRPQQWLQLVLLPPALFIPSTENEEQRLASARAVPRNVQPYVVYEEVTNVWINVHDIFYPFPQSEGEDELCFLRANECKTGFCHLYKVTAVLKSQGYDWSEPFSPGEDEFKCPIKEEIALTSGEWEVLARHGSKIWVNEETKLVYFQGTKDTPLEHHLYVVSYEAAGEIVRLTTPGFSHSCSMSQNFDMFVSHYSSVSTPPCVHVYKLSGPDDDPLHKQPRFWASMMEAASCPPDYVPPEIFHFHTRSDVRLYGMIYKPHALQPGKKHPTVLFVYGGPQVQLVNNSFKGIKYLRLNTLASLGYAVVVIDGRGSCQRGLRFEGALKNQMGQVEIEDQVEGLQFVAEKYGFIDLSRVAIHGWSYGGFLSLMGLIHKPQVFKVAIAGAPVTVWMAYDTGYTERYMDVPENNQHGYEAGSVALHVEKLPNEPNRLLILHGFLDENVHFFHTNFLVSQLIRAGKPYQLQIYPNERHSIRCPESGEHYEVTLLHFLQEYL
Chain of recombinant XPNPEP1 (Q9NQW7 whole entry): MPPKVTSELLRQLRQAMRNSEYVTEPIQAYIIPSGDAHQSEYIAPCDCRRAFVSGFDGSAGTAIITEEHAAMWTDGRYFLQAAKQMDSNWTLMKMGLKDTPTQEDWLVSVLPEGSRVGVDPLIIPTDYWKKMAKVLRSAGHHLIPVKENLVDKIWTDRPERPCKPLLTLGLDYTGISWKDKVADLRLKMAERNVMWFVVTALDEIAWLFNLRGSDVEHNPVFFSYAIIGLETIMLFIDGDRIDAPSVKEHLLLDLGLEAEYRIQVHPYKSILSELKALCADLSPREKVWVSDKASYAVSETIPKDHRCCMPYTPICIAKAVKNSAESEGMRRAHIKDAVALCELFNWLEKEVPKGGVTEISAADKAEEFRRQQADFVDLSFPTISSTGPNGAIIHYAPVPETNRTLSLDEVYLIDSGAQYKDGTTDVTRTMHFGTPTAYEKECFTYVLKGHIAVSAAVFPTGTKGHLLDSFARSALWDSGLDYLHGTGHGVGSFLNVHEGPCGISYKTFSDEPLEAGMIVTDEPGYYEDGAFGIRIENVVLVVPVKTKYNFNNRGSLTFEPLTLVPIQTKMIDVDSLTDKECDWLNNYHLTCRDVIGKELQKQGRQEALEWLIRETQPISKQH

Turning to `COC(=O)[C@@H]1CCCN1C(=O)[C@@H](O)[C@H](N)CC(C)C` [CQ31], the “Time to conversion to CQ04” value in data set [1] is listed as not above 30 min. Further, in data set [2], the “De-esterification to CQ04 in cell culture” value is “completely de-esterified”. Moreover, the “Cell death in OCI-AML2 cells” value in [3] was “induced cell death in WT but not CARD8^−/−”. Moreover, the “PEPD inhibition (in words)” value in data set [4] was “inhibited PEPD and XPNPEP1 similarly”. For the same compound, in [5], the “XPNPEP1 inhibition (in words)” value is “inhibited PEPD and XPNPEP1 similarly”. Also, the “PI uptake in MV4;11 cells” value in [6] is given as “induced PI uptake in WT but not CASP1^−/− or CARD8^−/−”. Further, in data set [7], the “LDH release and GSDMD cleavage” value is “induced lactate dehydrogenase (LDH) release and GSDMD cleavage”. The “Additional cell death in CARD8 E274R assay (NT degradation)” value (from here on “Additional cell death”) in data set [8] is listed as “do not trigger as much degradation as MeBs”. Besides, in [9], the “Pyroptosis after dTAG-13 treatment (ternary complex destabilization)” value was “induce more pyroptosis after dTAG-13 treatment”. Besides, the “GSDMD cleavage in human resting T cells” value in data set [10] was “induced GSDMD cleavage”. In data set [11], the “Sensitivity of PEPD and XPNPEP1 single knockout THP-1 cells” value is recorded as “sensitive”; the “Sensitivity of PEPD/XPNPEP1 double knockout THP-1 cells” value was “completely resistant”; the “Pyroptosis in DPP8/9^−/− THP-1 cells” value is “neither CQ80 nor CQ31 induced any additional pyroptosis”.

As to `COC(=O)[C@H](CC(C)C)NC(=O)[C@@H]1CCCN1C(=O)[C@@H](O)[C@H](N)CC(C)C` [CQ80, Methyl ((2S,3R)-3-Amino-2-hydroxy-5-methylhexanoyl)-l-prolyl-l-leucinate], in [1] (after 24 h at 37 °C), the Fraction remaining intact is recorded as ~ 50%. In addition, the “Cell death in N/TERT-1 keratinocytes (human NLRP1 activation)” value in data set [12] is listed as “does not activate”. The “Rate of lytic cell death by PI uptake in OCI-AML2 cells” value in [13] was “caused more rapid lytic cell death”. Also, the “Cell death in OCI-AML2 cells” value in data set [3] is listed as “induced cell death in WT but not CARD8^−/−”. Further, the “PI uptake in MV4;11 cells” value in data set [6] was “induced PI uptake in WT but not CASP1^−/− or CARD8^−/−”. In addition, the “LDH release and GSDMD cleavage” value in data set [7] is “induced lactate dehydrogenase (LDH) release and GSDMD cleavage”. Also, the “Additional cell death” value in data set [8] is listed as “do not trigger as much degradation as MeBs”. Besides, the “Pyroptosis after dTAG-13 treatment (ternary complex destabilization)” value in data set [9] is “induce more pyroptosis after dTAG-13 treatment”. In addition, the “GSDMD cleavage in human resting T cells” value in [10] was “induced GSDMD cleavage”. Also, in data set [11], the “Sensitivity of PEPD and XPNPEP1 single knockout THP-1 cells” value is recorded as “sensitive”; the “Sensitivity of PEPD/XPNPEP1 double knockout THP-1 cells” value is on record as “completely resistant”; the “Pyroptosis in DPP8/9^−/− THP-1 cells” value is given as “neither CQ80 nor CQ31 induced any additional pyroptosis”. Further, the “Pyroptosis in mouse BMDMs and RAW264.7 cells (rodent NLRP1 activation)” value in data set [14] was “does not activate”.

As to `CC(C)[C@H](N)C(=O)N1CCC[C@H]1B(O)O` [VbP, ValboroPro, reference compound], in data set [12], the “Cell death in N/TERT-1 keratinocytes (human NLRP1 activation)” value is “induced cell death”. The “Additional cell death” value in data set [8] is on record as “did not cause substantially more death”. Also, in [14], the “Pyroptosis in mouse BMDMs and RAW264.7 cells (rodent NLRP1 activation)” value is listed as “induced pyroptosis”.

These data come from publication PMC10149104 (Journal of medicinal chemistry, 2023).
